Our source for the Ki, Activity and EC50 values is ChEMBL document CHEMBL1150363, “Synthesis, ligand-receptor modeling studies and pharmacological evaluation of novel 4-modified-2-aryl-1,2,4-triazolo[4,3-a]quinoxalin-1-one derivatives as potent and selective human A3 adenosine receptor antagonists” (Bioorg Med Chem, 2008).

The source made the active and inactive calls. The calls are words filed in the database; no cut-off is given here.

In general, Ki refers to the equilibrium dissociation constant of an inhibitor or competing ligand from its target. A higher Ki goes with weaker binding. Usually EC50 stands for the midpoint of the concentration-response curve.

The target of assay [1] is T1, Adenosine receptor A3 (Homo sapiens, UniProt P0DMS8).
T1 sequence (P0DMS8 whole entry): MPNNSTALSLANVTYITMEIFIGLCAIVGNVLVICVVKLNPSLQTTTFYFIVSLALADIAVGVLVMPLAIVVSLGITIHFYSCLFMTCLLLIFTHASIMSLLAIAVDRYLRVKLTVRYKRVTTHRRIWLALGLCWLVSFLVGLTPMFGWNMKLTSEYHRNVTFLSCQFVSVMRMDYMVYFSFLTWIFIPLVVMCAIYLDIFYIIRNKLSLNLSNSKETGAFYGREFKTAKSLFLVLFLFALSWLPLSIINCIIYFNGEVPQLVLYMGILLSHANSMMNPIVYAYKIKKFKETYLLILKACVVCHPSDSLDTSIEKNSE
As to the kind of experiment: Displacement of [125I]AB-MECA from human cloned adenosine A3 receptor expressed in CHO cells. Format: cell-based. The procedure, abridged:
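CHO cells stably expressing hA3. IC50 by non-linear regression over five displacer concentrations in triplicate, converted to Ki by Cheng-Prusoff. Ki values are means of four assays.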

Another assay addresses Adenosine receptor A2a (Homo sapiens, UniProt P29274). Put plainly: Displacement of [125I]NECA from human adenosine A2A receptor expressed in CHO cells at 10uM. Format: cell-based. The settings on record: in the assay text read “[3H]NECA” for “[125I]NECA”. The procedure, abridged:
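hA2A stably expressed in CHO cells. Radioligand [3H]NECA (Kd 30 nM). Percentage inhibition of specific binding measured at 10 µM.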
For orientation: In a radioligand displacement assay an active substance lowers the binding of a labelled ligand.

For a further assay, the species on record is Bos taurus. As to the kind of experiment: Displacement of [3H]CGS21680 from adenosine A2A receptor in bovine brain membrane at 10 uM. In kind it is cell membranes. Summed up: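 Bovine striatal membranes, [3H]CGS 21680 (Kd 14 nM). Five displacer concentrations in triplicate, non-linear regression IC50, Cheng-Prusoff Ki, four assays. Single-point data are % inhibition at 10 µM.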

The target in assay [2] is T1, Adenosine receptor A3. Put plainly: Antagonist activity at human […] expressed in CHO cells assessed as inhibition of NECA-induced cAMP accumulation. In kind it is functional, cell-based. Summed up:
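hA3-transfected CHO cells (~60,000/well, 48 h) preincubated 15 min at 37 °C with Ro 20-1724 (20 µM) and adenosine deaminase (1 U/mL). Compound (1 nM–10 µM, 15 min) added, then 100 nM NECA against 1 µM forskolin-stimulated cAMP. Stopped with 0.4 N HCl. cAMP measured by [3H]cAMP competitive binding-protein assay. Sigmoid non-linear regression; three separate experiments.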

Assay [3] concerns the target T2, Adenosine receptor A3 (Rattus norvegicus) (UniProt P28647).
T2 sequence (whole entry): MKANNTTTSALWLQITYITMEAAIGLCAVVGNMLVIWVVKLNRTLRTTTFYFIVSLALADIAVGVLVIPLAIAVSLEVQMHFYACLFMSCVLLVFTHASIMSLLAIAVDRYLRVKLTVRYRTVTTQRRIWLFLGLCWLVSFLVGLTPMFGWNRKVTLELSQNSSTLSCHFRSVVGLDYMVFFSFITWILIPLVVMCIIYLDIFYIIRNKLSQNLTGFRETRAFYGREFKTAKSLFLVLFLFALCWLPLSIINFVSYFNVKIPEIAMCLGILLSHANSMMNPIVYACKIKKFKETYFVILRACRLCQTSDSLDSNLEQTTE
As to the kind of experiment: Displacement of [3H](R)-PIA from adenosine A3 receptor in Wistar rat testis membrane at 1 uM. In kind it is cell membranes. Summed up:
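Wistar rat testis membranes (0.1–0.2 mg protein) with 4 nM [3H](R)-PIA in 50 mM Tris/HCl pH 7.4, 1 mM EDTA, 10 mM MgCl2, plus 150 nM DPCPX to block A1 sites. Nonspecific binding defined with 15 µM (R)-PIA. Filtration, then scintillation counting. Percent inhibition at 1 µM.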

Assay [4] addresses T3, Adenosine receptor A1 (Rattus norvegicus, UniProt P25099).
T3 sequence (P25099 whole entry): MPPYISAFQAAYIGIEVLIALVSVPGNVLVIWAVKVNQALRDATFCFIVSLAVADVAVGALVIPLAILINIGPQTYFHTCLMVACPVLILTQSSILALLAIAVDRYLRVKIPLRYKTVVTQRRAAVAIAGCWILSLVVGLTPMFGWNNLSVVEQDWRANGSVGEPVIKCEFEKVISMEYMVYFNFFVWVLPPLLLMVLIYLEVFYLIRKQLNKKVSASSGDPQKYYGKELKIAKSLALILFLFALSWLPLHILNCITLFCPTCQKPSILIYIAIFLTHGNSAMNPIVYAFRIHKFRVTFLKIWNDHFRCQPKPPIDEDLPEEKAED
Put plainly: Displacement of [3H]DPCPX from adenosine A1 receptor in Wistar rat cerebral cortex. Format: tissue-based.

The species entered for assay [5] is Rattus norvegicus. As to the kind of experiment: Inhibition of anoxic depolarization in Wistar rat cerebral ischemia model at 10 nM treated after 7 mins of oxygen and glucose deprivation. Format: functional. The procedure, abridged: (§1)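 Rat hippocampal slices (400 µm), submerged and superfused with oxygenated aCSF at 30–32 °C. OGD made with glucose-free, N2-gassed aCSF for 7 or 30 min. Drug applied 15 min before, during and 5 min after OGD; 10 nM, with 0.5 nM–1 µM tested in 30-min runs. Anoxic depolarization recorded in CA1 as negative d.c. shift, with peak time from OGD onset. Means ± SEM; unpaired two-tailed t test.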

The species named for assay [6] is Rattus norvegicus. Put plainly: Inhibition of fEPSP amplitude in Wistar rat cerebral ischemia model at 10 nM treated after 7 mins of oxygen and glucose deprivation. In kind it is functional. Summed up: (§2)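 Rat hippocampal slices, CA1 stratum radiatum fEPSP evoked by 80 µs, 0.066 Hz pulses at 30–32 °C. Drug (10 nM) given 15 min before, during and 5 min after 7-min OGD (glucose-free aCSF, 95% N2–5% CO2). Amplitude expressed as % of baseline, with recovery assessed after reperfusion in oxygenated glucose aCSF. Means ± SEM.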

The species named for assay [7] is Rattus norvegicus. As to the kind of experiment: Effect on fEPSP amplitude under normoxic condition in Wistar rat cerebral ischemia model treated before 15 mins of oxygen and glucose deprivation. In kind it is functional. Summed up: as §2
The species named for assay [8] is Rattus norvegicus. Put plainly: Effect on fEPSP amplitude under normoxic condition in Wistar rat cerebral ischemia model treated during oxygen and glucose deprivation. Format: functional. Summed up:
as §2

The species entered for assay [9] is Rattus norvegicus. Put plainly: Effect on fEPSP amplitude under normoxic condition in Wistar rat cerebral ischemia model treated after 5 mins of oxygen and glucose deprivation. Format: functional. The procedure, abridged:
as §2

The species entered for assay [10] is Rattus norvegicus. As to the kind of experiment: Effect on anoxic depolarization in Wistar rat cerebral ischemia model assessed as delay in appearance treated before 15 mins of oxygen and glucose deprivation. Format: functional. Summed up: as §1
Assay [11] is filed under the species Rattus norvegicus. Put plainly: Effect on anoxic depolarization in Wistar rat cerebral ischemia model assessed as delay in appearance treated during oxygen and glucose deprivation. In kind it is functional. The procedure, abridged:
as §1

The target in assay [12] is T4, Adenosine receptor A1 (Bos taurus, UniProt P28190).
T4 sequence (P28190 whole entry): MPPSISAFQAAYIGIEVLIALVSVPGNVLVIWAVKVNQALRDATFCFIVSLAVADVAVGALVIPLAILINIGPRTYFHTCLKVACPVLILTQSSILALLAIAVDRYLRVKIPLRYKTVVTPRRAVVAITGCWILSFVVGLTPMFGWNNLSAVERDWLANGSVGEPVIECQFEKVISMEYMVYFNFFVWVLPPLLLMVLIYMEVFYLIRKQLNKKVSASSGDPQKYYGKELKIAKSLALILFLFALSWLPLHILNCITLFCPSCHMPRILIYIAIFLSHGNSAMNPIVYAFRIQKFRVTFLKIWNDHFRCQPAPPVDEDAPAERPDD
As to the kind of experiment: Displacement of [3H]DPCPX from adenosine A1 receptor in bovine brain membrane.

Assay [13] has as its target T5, Adenosine receptor A1 (Homo sapiens) (UniProt P30542).
T5 sequence (whole entry): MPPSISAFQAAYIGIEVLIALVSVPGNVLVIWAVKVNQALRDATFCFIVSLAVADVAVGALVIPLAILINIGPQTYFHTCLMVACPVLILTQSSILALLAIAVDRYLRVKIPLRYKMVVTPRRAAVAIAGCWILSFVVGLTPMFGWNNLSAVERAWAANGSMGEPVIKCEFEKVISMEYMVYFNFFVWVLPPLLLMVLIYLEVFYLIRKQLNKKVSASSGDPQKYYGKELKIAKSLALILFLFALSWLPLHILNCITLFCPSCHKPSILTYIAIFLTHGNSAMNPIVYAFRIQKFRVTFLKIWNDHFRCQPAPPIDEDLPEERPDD
Put plainly: Displacement of [3H]DPCPX from human cloned adenosine A1 receptor expressed in CHO cells at 10 uM.

Sequence of Adenosine receptor A2a (P29274 whole entry): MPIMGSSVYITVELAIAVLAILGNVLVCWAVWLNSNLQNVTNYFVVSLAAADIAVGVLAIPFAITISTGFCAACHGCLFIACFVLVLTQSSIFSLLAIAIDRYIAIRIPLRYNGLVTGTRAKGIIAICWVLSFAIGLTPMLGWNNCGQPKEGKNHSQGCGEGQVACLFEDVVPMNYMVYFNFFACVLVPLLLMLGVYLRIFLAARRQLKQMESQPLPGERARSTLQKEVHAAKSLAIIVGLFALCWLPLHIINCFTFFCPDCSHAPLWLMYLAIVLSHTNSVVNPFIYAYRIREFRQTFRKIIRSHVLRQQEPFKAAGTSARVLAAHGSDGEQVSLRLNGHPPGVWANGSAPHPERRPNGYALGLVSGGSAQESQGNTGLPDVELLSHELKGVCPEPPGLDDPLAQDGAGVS

Consider `CS(=O)(=O)N(c1nc2ccccc2n2c(=O)n(-c3ccccc3)nc12)S(C)(=O)=O`, for which the Ki turned out to be 5.5 nM at Adenosine receptor A3 [1], 132 nM at Adenosine receptor A1 [4] and 36 nM at Adenosine receptor A1 [12]. For the same compound, the Activity at Adenosine receptor A2a came out at 32%; in the assay filed under Bos taurus it was 56%; in assay [3] it was 5%; in the assay filed under Rattus norvegicus [10], 9.3 min; in the assay listed under Rattus norvegicus [11] it was 9.3 min; in assay [13], 36%. Also, the EC50 on Adenosine receptor A3 [2] was found to be 12 nM. The outcome in the assay filed under Rattus norvegicus [5] and in the assay filed under Rattus norvegicus [6] was Active. Further, the result in the assay listed under Rattus norvegicus [7], in the assay listed under Rattus norvegicus [8] and in the assay filed under Rattus norvegicus [9] was inactive.
